How the values were obtained:
Format in all cases: in vitro ADME
[1] = target: T1, UGT1A10 (Homo sapiens, UniProt Q9HAW8); assay: Steady state kinetics of glucuronidation by recombinant UGT1A10
T1 sequence (Q9HAW8 26-530): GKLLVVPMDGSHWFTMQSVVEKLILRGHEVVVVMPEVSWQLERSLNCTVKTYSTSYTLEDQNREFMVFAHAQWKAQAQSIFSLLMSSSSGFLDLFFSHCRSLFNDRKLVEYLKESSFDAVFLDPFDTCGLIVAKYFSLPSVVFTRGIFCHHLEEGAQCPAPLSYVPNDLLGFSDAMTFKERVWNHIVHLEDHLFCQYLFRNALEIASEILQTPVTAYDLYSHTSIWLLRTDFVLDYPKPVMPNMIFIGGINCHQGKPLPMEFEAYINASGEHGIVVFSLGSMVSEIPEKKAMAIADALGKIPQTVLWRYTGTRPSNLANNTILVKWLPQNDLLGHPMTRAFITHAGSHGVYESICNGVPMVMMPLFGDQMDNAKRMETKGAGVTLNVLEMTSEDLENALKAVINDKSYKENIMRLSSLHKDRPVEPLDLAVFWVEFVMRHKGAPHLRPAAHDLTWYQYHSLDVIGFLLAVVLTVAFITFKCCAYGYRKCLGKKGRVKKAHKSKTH

[2] = Glucuronidation by human intestinal microsomes; conditions: 0.25 mM substrate, 60 min
In short: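 Microsomes from individual human livers (10 donors), a pooled liver sample and hepatosomes, or from intestines (13 donors). Substrate dried from ethanol, redissolved in DMSO and sonicated. Incubated 37 °C, 60 min; ethanol stop, centrifuged. Glucuronides measured by reversed-phase HPLC-UV; nmol/mg/min, median and range.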

[3] = target: T2, UGT2B4 (Homo sapiens, UniProt P06133); assay: Screening of recombinant UGT2B4 for glucuronidation activity; conditions: 250 μM substrate, 5 μg protein, 60 min, 37 °C
T2 sequence (P06133 24-528): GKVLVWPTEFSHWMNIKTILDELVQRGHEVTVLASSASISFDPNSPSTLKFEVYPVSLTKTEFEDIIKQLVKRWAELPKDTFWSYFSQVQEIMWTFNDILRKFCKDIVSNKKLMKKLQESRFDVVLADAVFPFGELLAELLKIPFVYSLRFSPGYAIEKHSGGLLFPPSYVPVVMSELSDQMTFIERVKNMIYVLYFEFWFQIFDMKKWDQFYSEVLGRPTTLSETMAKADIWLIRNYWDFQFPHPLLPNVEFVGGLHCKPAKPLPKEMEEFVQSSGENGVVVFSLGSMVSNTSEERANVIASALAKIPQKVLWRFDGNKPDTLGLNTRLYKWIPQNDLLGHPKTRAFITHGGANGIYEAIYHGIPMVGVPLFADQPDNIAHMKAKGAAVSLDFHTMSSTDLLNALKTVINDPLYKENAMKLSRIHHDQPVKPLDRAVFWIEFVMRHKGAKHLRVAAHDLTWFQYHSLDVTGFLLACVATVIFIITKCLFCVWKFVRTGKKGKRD
In short: (§1)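 UGT1A1, 1A3, 1A4 and 1A6–1A10 were His-tagged and expressed in baculovirus-infected Sf9 cells; UGT2B4, 2B7, 2B15 and 2B17 were commercial membranes run per supplier protocol. 5 μg membrane protein with 250 μM substrate, 2 mM UDP-GlcUA, Tris–HCl pH 7.4, MgCl2, saccharolactone, 2% DMSO; 37 °C, 60 min; no-substrate controls. Products measured by HPLC-UV/vis; β-glucuronidase hydrolysis separated O- from carboxyl glucuronides.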

[4] = target: T3, UGT2B15 (Homo sapiens, UniProt P54855); assay: Screening of recombinant UGT2B15 for glucuronidation activity; conditions: 250 μM substrate, 5 μg protein, 60 min, 37 °C
T3 sequence (P54855 24-530): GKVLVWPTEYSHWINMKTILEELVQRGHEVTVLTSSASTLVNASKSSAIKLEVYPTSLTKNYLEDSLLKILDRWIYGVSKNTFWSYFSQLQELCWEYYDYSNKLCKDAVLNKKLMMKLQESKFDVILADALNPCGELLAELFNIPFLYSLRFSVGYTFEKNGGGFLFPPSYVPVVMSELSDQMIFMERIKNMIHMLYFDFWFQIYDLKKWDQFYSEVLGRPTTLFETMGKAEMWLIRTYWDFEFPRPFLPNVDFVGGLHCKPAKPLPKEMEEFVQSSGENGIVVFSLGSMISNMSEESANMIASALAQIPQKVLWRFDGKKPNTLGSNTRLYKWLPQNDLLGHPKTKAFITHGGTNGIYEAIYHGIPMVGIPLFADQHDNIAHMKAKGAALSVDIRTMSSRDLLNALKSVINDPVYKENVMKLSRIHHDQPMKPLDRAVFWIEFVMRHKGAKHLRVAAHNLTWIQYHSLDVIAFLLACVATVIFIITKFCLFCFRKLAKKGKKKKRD
In short: as §1

[5] = target: T4, UGT2B17 (Homo sapiens, UniProt O75795); assay: Screening of recombinant UGT2B17 for glucuronidation activity; conditions: 250 μM substrate, 5 μg protein, 60 min, 37 °C
T4 sequence (O75795 24-530): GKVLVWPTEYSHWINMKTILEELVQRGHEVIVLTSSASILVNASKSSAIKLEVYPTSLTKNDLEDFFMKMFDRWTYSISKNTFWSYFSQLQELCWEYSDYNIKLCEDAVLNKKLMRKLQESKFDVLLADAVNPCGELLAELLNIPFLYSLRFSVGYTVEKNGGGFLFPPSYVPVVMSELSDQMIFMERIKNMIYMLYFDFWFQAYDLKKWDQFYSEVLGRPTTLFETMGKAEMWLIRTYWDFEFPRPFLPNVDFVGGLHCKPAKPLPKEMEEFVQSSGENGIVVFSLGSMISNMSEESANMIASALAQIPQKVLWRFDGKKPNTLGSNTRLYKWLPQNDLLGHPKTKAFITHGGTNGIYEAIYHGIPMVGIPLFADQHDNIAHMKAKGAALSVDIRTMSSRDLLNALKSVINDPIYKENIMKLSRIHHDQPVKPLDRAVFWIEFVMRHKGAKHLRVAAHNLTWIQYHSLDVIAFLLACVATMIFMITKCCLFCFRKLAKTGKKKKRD
In short: as §1

Row | NI-12a-COO-gluc formation ([1]; COO-glucuronide) | kinetic model ([1]; NI-12a-O-gluc formation) | metabolites produced ([2]; donors HI34, HI36, HI40, and HI41) | metabolites produced ([2]; remaining donors with activity) | glucuronidation activity (glucuronide formed) [3] | Vmax ([1]; C=N–O-glucuronidation of NI-ST-05) [nm/mg protein/min] | Vmax ([1]; NI-ST-05–N–O-gluc formation) [nmol/mg/min] | kinetic model ([1]; NI-ST-05–N–O-gluc formation) | n (Hill coefficient) ([1]; NI-ST-05–N–O-gluc formation) | glucuronidation activity (glucuronide formed) [4] | glucuronidation activity (glucuronide formed) [5] | metabolites produced ([2]; all other donors (than HI27, HI29, HI30)) | Structure (SMILES) | glucuronidation activity ([2]; donors HI27, HI28, HI29, and HI54) | glucuronidation activity ([2]; donors HI27, HI29, and HI30)
1 | not produced | Michaelis–Menten and M–M | only one (the hydroxyl) metabolite | two (hydroxyl and carboxyl) metabolites |  |  |  |  |  |  |  |  | COc1ccc(/C=C(/C(=O)O)c2cc(OC)c(OC)c(OC)c2)cc1O [NI-12a, (E)-3-(3-hydroxy-4-methoxyphenyl)-2-(3,4,5-trimethoxyphenyl)acrylic acid] | failed to display glucuronidation activity | 
2 |  |  |  |  | inactive | 0.65 | 0.65 ± 0.017 | Hill | 3.4 | inactive | inactive | one metabolite | COc1ccc(C=Cc2cc(OC)cc(OC)c2/C=N/O)cc1 [NI-ST-05, (E)-2,4-dimethoxy-6-(4-methoxystyryl)benzaldehyde oxime] |  | failed to display glucuronidation activity
3 |  |  |  |  | No activity |  |  |  |  | No activity | No activity |  | COc1cc(/C=C/c2cc([N+](=O)[O-])c(O)c([N+](=O)[O-])c2)cc(OC)c1 [DNR-1, (E)-4-(3,5-dimethoxystyryl)-2,6-dinitrophenol] |  | 
